Jurkat NFkB inh – inhibitors of induced NF-kB luciferase reporter, primary screen, TCR NF-kB activation inhibitor project, cell-based, luminescence, uHTS. actives 0.53% (n = 330,000). inhibition, % at 4 µM. Jurkat, PMA/ionomycin-induced NF-kB luciferase reporter; in the data active means inhibition above about 50%
NR2E3 ag-1 – inhibitors of NR2E3-RetCOR corepressor binding, primary screen, NR2E3 agonist project, biochemical, TR-FRET, GST-NR2E3, biotin-RetCOR. Photoreceptor-specific nuclear receptor (Homo sapiens), Q9Y5X4. 1536-well. inhibition of corepressor binding, % at 4.78 µM. actives 0.12% (n = 320,000);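 active means percent inhibition above the cutoff of mean plus 3 SD of all tested compounds, set per screening campaign, cut at about 20% in these data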;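 further: 0% = DMSO wells and 100% = biotin wells as full block of FRET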
Target sequence (Q9Y5X4 whole entry, looked up): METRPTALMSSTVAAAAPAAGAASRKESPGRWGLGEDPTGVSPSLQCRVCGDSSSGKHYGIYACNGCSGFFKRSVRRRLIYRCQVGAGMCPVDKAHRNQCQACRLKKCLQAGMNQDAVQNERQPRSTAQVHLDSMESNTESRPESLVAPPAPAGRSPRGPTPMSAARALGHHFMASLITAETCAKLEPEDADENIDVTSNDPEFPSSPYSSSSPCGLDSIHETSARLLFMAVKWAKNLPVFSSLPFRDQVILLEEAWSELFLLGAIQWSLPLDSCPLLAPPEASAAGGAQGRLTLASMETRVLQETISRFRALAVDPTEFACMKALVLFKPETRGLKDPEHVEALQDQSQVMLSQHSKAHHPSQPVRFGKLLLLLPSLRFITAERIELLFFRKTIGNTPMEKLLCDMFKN
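Test system – NR2E3–RetCOR corepressor complex · Quantity – NR2E3 fusion 1.35 nM · Buffer or medium – Tris pH 7.5 · Incubation – Compound–protein incubation for 5 h at 4 °C · Technique – TR-FRET, Eu(K)-anti-GST donor, streptavidin-D2 acceptor, ex 340, em 617/671 nm · Evaluation – percent inhibition of 671/617 nm emission ratio versus biotin and DMSO controls · Plate – 1536-well format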
miR122 inh – miR-122 Renilla sensor signal increase in Huh7, primary screen, miR-122 inhibitor project, cell-based, single point, plate reader | Huh7 miR-122 Renilla luciferase sensor, 48 h; neutral wells = 0, positive control = 100 | activation (reporter increase), % at 12.5 µM | actives 0.3% (n = 340,000) | AID 602342, 2012;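 active means mean replicate activation score at least 90 and every replicate individually at or above 90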;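 further: higher luciferase means less miR-122 activity so hits act as miR-122 inhibitors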
FGF22 binding – binders of human FGF22 protein, primary screen, FGF22 synaptogenesis inhibitor project, biophysical, thermal shift, single point. activity (Tm shift, normalised), % at 9.99 µM. Fibroblast growth factor 22 (Homo sapiens), Q9HCT0. recombinant FGF22 thermal shift, SYPRO orange fluorescence; percent of sucrose octasulfate shift, DMSO zero. actives 1.5% (n = 340,000);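 active means mean Tm shift, scaled 0 neutral to 100 positive control, at about 1.3% or above, every replicate too, limit read from the data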
Target sequence (Q9HCT0 whole entry, looked up): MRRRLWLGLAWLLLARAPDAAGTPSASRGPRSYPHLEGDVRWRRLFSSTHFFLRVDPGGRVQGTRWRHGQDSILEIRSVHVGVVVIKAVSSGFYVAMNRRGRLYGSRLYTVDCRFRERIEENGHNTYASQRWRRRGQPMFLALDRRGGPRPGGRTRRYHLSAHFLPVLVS
NR2E3 ag-2 – NR2E3 agonists in two-hybrid cells, primary screen, cell-based, luminescence, CHO-S, Gal4-NCOR/VP16-NR2E3; Photoreceptor-specific nuclear receptor (Homo sapiens), Q9Y5X4; AID 602229, 2012; inhibition of corepressor binding, % at 3.98 µM; luciferase; actives 0.35% (n = 360,000);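 active means inhibition above the mean of all tested compounds plus 3 SD, cut at about 70% in these data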;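 further: 0% = DMSO with NR2E3 transfected cells and 100% = cells lacking NR2E3 construct; higher means lower luciferase signal from less NR2E3 corepressor binding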
697 NFkB inh – inhibitors of PMA/ionomycin-induced NF-kB reporter, 697 cells, primary screen, B-cell NF-kB inhibitor project, cell-based, luminescence, uHTS; 697 B-cell NF-kB luciferase reporter, 16 h; inhibition, % at 4 µM; actives 0.33% (n = 330,000); AID 435022, 2010; in the data active means inhibition above about 35%
* hit, by the source's call; nt = no result given; ! = not confirmed by another sample; [ ] = remark or other dose. Rows were chosen to be rich in hits. Some 2.2% of all compounds tested hit in one or more screens of this group.

SMILES	Jurkat NFkB inh	NR2E3 ag-1	miR122 inh	FGF22 binding	NR2E3 ag-2	697 NFkB inh
O=C1C=C(c2ccccc2Oc2ccccc2)C[C@@H](c2ccc(F)cc2)C1	nt	nt	4	43*	-11	nt
CC1(C)Cc2ccccc2C(=NCC(=O)O)N1	-4	3	nt	43*	-7	13
O=C(Cc1n[nH]c(=O)[nH]c1=O)N/N=C/c1ccccc1	-7	3	-1	nt	-5	3
COc1cc(/C=N/NC(=O)C(=O)NCC2CCCO2)cc(Cl)c1O (configuration not stated)	-18	2	13	-1	4	-5
C[C@H]1CN([C@@H](C)CO)C(=O)c2cc(NS(=O)(=O)c3ccc(Cl)cc3)ccc2O[C@H]1CN(C)Cc1ccc(C(=O)Nc2ccccc2N)cc1	nt	nt	45[16.7 µM]	0	nt	nt
CCOCCCNC(=O)c1oc2ccc(S(=O)(=O)N3CCOCC3)cc2c1C	3	-1	1	0	-5	1
O=C(NCCc1ccc(O)c(Br)c1)c1ccc(Br)o1	nt	nt	nt	1.7*	3	nt
CC(=O)Oc1ccc2oc(=O)c3c(c2c1)CCCN3C(=O)CN1CCOCC1	0	3	nt	43*	-14	17
O=S(=O)(c1ccc(N2CCN(S(=O)(=O)c3ccccc3)CC2)nc1)N1CCCC1	7	2	-1	43*	11	8
C[C@@H]1CN([C@@H](C)CO)C(=O)c2cc(NC(=O)c3ccncc3)ccc2O[C@H]1CN(C)C(=O)Nc1ccc(F)cc1	nt	nt	-4[16.7 µM]	0	nt	nt
C[C@@H]1CCCCO[C@@H](CN(C)S(=O)(=O)c2ccccc2)[C@@H](C)CN([C@H](C)CO)C(=O)c2cc(NS(=O)(=O)c3ccc(F)cc3)ccc2O1	nt	nt	-8	1.3*!	-15	nt
Cc1ccccc1NC(=O)Nc1ccc2c(c1)C(=O)N(C)[C@H]1CC[C@@H](CC(=O)NCC3CC3)O[C@H]1CO2	nt	nt	218*[16.7 µM]	0	nt	nt
C/C=C/c1ccc([C@@H]2[C@H](CO)N(CC3CCCC3)C23CN(C(=O)COC)C3)cc1	nt	nt	nt	0	nt	nt
CCN(CC)CCN(C(=O)Cn1nnc(-c2ccc(OC)c(OC)c2)n1)C(C(=O)NC1CCCC1)c1ccc(F)cc1 (configuration not stated)	8	-1	-1	1.7*	-6	2
CSc1nc(-c2ccc(C)cc2)[nH]c1S(=O)(=O)c1ccccc1	7	2	126*	nt	2	-6
C[C@H](CO)N1C[C@H](C)[C@@H](CN(C)C(=O)NC2CCCCC2)OCCCC[C@H](C)Oc2ccc(NS(=O)(=O)c3ccccc3)cc2C1=O	nt	nt	3[16.7 µM]	0	nt	nt
C[C@H](CO)N1C[C@H](C)[C@H](CN(C)C(=O)C2CC2)Oc2cc(-c3ccc(C(=O)N(C)C)cc3)ccc2S1(=O)=O	nt	nt	-11[16.7 µM]	nt	nt	nt
CC(C)CC(NC(N)=O)C(=O)OCC(=O)Nc1ccc(SC(F)F)cc1 (configuration not stated)	-17	4	nt	1	-12	23
Cc1cc(C)cc(OCC(=O)Nc2ccc3c(c2)OCCO3)c1	-16	4	nt	43*	17	4
C[C@H]1CN([C@@H](C)CO)C(=O)c2cc(/C=C/c3ccccc3)cnc2O[C@@H]1CN(C)C(=O)Nc1ccccc1F	nt	nt	0[16.7 µM]	0	nt	nt
CC(C)N(Cc1ccccc1)C(=S)Nc1ccc(F)cc1	-1	1	nt	43*	-18	-5
CC(C)N(C[C@H]1[C@H](c2ccccc2)[C@H](CO)N1S(C)(=O)=O)C(=O)CN(C)C	nt	nt	8[16.7 µM]	0	nt	nt
O=C(O)c1cccc(NC(=S)NC(=O)c2ccc(-c3ccccc3)cc2)c1	-2	0	nt	0	-67	-68
CC(=O)N1CCN(CC(=O)Nc2ccc(C)c(S(=O)(=O)N(C)C)c2)CC1	-6	-1	nt	43*	7	17
C[C@H]1CN([C@@H](C)CO)C(=O)Cc2cc(NC(=O)C3CC3)ccc2O[C@@H]1CN(C)C(=O)Nc1ccc(C(F)(F)F)cc1	nt	nt	2[16.7 µM]	0	nt	nt
SMILES	Jurkat NFkB inh	NR2E3 ag-1	miR122 inh	FGF22 binding	NR2E3 ag-2	697 NFkB inh
CCNC(=O)Nc1ccc2c(c1)C(=O)N(C)[C@@H]1CC[C@@H](CC(=O)NCC3CC3)O[C@@H]1CO2	nt	nt	-17[16.7 µM]	0	nt	nt
COc1ccc(C)cc1NS(=O)(=O)c1cn(C)nc1C	-6	3	nt	43*	3	14
O=C(O)CC(NC(=O)C12CC3CC(CC(C3)C1)C2)c1ccc2c(c1)OCO2 (configuration not stated)	0	1	nt	43*	9	6
O=C(COC(=O)c1cc(Br)ccc1Cl)NC(=O)NCc1ccccc1	3	2	nt	44*	-3	-3
CC(C(=O)Nc1ccccc1C(=O)O)n1c(C(F)(F)F)nc2ccccc21 (configuration not stated)	-4	2	-2	43*	-3	10
CCN1CCN(CC(=O)N2N=C(c3cccs3)CC2c2ccc(OC)cc2)C(=O)C1=O (configuration not stated)	-11	-3	nt	43*	-12	23
Cc1ccsc1/C=N/NC(=O)c1c[nH]c2ccccc12	-57	-6	12	nt	-53	-21
CCOC(=O)c1ccc(S(=O)(=O)NC2CCCCCCC2)n1C	14	-2	128*	nt	5	-4
CCN1C(C)=C(C)S/C1=C1\SC(=S)N(C2CCCCC2)C1=O	-2	6	nt	44*	3	-12
Cc1cccnc1Nc1nc(-c2ccc(O)cc2O)cs1	-77	0	-8	nt	-94	-62
O=C(N/N=C/c1sc(N2CCOCC2)nc1-c1ccccc1)c1ccccc1O	9	0	-20	nt	-21	29
Cc1cc(C(=O)Nc2cccc3c2O[C@H](CN(C)C(=O)Nc2ccc4c(c2)OCO4)[C@@H](C)CN([C@@H](C)CO)C3=O)n(C)n1	nt	nt	-8[16.7 µM]	0	nt	nt
O=C(NNC(=O)c1ccccc1C(=O)O)c1ccc(-c2ccccc2)cc1	10	-3	nt	43*	nt	20
COc1cc(NC(=O)COn2nnc3ccc(S(C)(=O)=O)cc32)cc(OC)c1	1	3	2	43*	-18	5
CCOC(=O)CSc1nc2nc(Cl)c(Cl)nc2[nH]1	nt	nt	nt	1	-139	nt
CCC(=O)N[C@@H]1CC[C@@H](CCNS(=O)(=O)c2ccc(Cl)cc2)O[C@@H]1CO	nt	nt	nt	0	nt	nt
CC=Cc1ccc2n(c1=O)C[C@@H]1[C@@H](CO)[C@H](C(=O)N[C@H](C)c3ccccc3)[C@H]2N1Cc1cccnc1 (mixture of isomers)	nt	nt	2[16.7 µM]	0	nt	nt
C[C@H](CO)N1C[C@H](C)[C@H](CN(C)C(=O)Cc2ccccc2)Oc2ncc(-c3ccccc3)cc2C1=O	nt	nt	1[16.7 µM]	0	nt	nt

Screens deposited in PubChem by several laboratories.
